# Measured values reported in ChEMBL document CHEMBL1146144, “Identification of a novel boron-containing antibacterial agent (AN0128) with anti-inflammatory activity, for the potential treatment of cutaneous diseases” (2006).
# Experiments:
# Format in all cases: functional
# [1] = test system: Bacillus subtilis; test: Antibacterial activity against Bacillus subtilis
# [2] = test system: Haemophilus influenzae; test: Antibacterial activity against Haemophilus influenzae
# [3] = test system: Cutibacterium acnes; test: Antibacterial activity against Propionibacterium acnes
# [4] = test system: Staphylococcus aureus; test: Antibacterial activity against Staphylococcus aureus
# [5] = test system: Staphylococcus epidermidis; test: Antibacterial activity against Staphylococcus epidermidis
# [6] = test system: PBMC; test: Inhibition of LPS-induced TNFalpha release in human PBMC at 10 uM relative to Dexamethasone
# In short: (§1)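 Test compound at a single concentration of 10. Stimulation: LPS for 24 h (TNF-α, IL-1β), PHA for 24 h (IFN-γ), concanavalin A for 48 h (IL-4). Cytokines released were measured by ELISA. Inhibition is given as percent of untreated control.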
# [7] = test system: PBMC; test: Inhibition of LPS-induced IL1-beta release in human PBMC at 10 uM […]; in short: as §1
# [8] = test system: PBMC; test: Inhibition of PHA-induced IFN-gamma release in human PBMC at 10 uM relative to Dexamethasone; in short: as §1
# [9] = test system: PBMC; test: Inhibition of concanavalin A-induced IL4 release in human PBMC at 10 uM relative to Dexamethasone; in short: as §1
Structure (SMILES),MIC [1] [µg/mL],MIC [2] [µg/mL],MIC [3] [µg/mL],MIC [4] [µg/mL],MIC [5] [µg/mL],inhibition at 10 µM [6] [%],inhibition at 10 µM [7] [%],inhibition at 10 µM [8] [%],inhibition at 10 µM [9] [%]
Cc1ccc(B(OC(=O)c2ncccc2C(=O)O)c2ccc(C)c(Cl)c2)cc1Cl,8,8,3,0.125,4,–,–,–,–
Cc1ccc(B(OC(=O)c2ncccc2O)c2ccc(C)c(Cl)c2)cc1,2,> 64,3,4,2,–,–,–,–
O=C(OB(c1cccc(Cl)c1)c1cccc(Cl)c1)c1ncccc1O,16,16,10,≤ 0.125,8,–,–,–,–
CC(=O)Oc1cccnc1C(=O)OB(c1ccc(C)c(Cl)c1)c1ccc(C)c(Cl)c1,0.5,> 64,1,2,1,101,-49,–,–
O=C(OB(c1ccc(F)c(Cl)c1)c1ccc(F)c(Cl)c1)c1ncccc1O,8,4,3,1,8,–,–,–,–
Cc1ccc(B(OC(=O)c2ncccc2N)c2ccc(C)c(Cl)c2)cc1Cl,2,> 64,1,> 64,> 64,–,–,–,–
O=C(OB(c1cccc(F)c1)c1cccc(F)c1)c1ncccc1O,> 64,> 64,> 100,> 64,> 64,–,–,–,–
O=C(OB(c1ccc(Cl)cc1)c1ccc(Cl)cc1)c1ncccc1O,1,16,1,4,1,–,–,–,–
O=C(OB(c1ccc(Cl)cc1)c1ccc(Cl)nc1)c1ncccc1O,–,32,–,32,32,–,–,–,–
Cc1ccc(B(OC(=O)c2ccc(C(=O)O)cn2)c2ccc(C)c(Cl)c2)cc1Cl,8,8,3,0.5,8,100,80,24,9
CSc1cccc(B(OC(=O)c2ncccc2O)c2cccc(Cl)c2)c1,4,> 64,3,8,8,–,–,–,–
CC[C@H]1OC(=O)[C@H](C)[C@@H](O[C@H]2C[C@@](C)(OC)[C@@H](O)[C@H](C)O2)[C@H](C)[C@@H](O[C@@H]2O[C@H](C)C[C@H](N(C)C)[C@H]2O)[C@](C)(O)C[C@@H](C)C(=O)[C@H](C)[C@@H](O)[C@]1(C)O [ERYTHROMYCIN],0.1,4,0.1,0.5,0.15,22,-32,–,–
Cc1ccc(B(CCc2ccccc2)OC(=O)c2ncccc2O)cc1Cl,1,> 64,1,0.5,1,–,–,–,–
CN(C)c1ccc(B(OC(=O)c2ncccc2O)c2ccc(N(C)C)c(Cl)c2)cc1Cl,64,> 64,–,32,32,–,–,–,–
Cc1ccc(B(OC(=O)c2ccccn2)c2ccc(C)c(Cl)c2)cc1Cl,–,–,–,0.5,> 64,–,–,–,–
Cc1ccc(B(OC(=O)c2ncccc2O)c2ccc(C)c(Cl)c2)cc1Cl,1,> 64,0.3,1,0.5,100,99,-20,-21
CCOc1ccc(B(OC(=O)c2ncccc2O)c2ccc(OCC)c(Cl)c2)cc1Cl,2,> 64,1,2,2,–,–,–,–
Cc1cc(Cl)ccc1B(OC(=O)c1ncccc1O)c1ccc(Cl)cc1C,0.5,16,0.3,4,2,101,103,15,57
Cc1ccc(B(OC(=O)c2ncccc2C(=O)c2ccccc2)c2ccc(C)c(Cl)c2)cc1Cl,64,> 64,30,0.5,32,–,–,–,–
O=C(OB(c1ccc(Cl)cc1)c1cccnc1)c1ncccc1O,–,16,–,64,32,–,–,–,–
Cc1ccccc1B(OC(=O)c1ncccc1O)c1cccc(Cl)c1,4,> 64,3,8,8,–,–,–,–
Cc1ccc(B(OC(=O)c2cc(C(=O)O)ccn2)c2ccc(C)c(Cl)c2)cc1Cl,–,–,3,2,4,–,–,–,–
O=C(OB(c1cccnc1)c1cccc(Cl)c1)c1ncccc1O,–,32,–,16,32,–,–,–,–
O=C(OB(c1ccsc1)c1cccc(Cl)c1)c1ncccc1O,16,32,10,32,32,–,–,–,–
